Compounds with a hit are over-represented: about 2.6% of the library has one in this group of screens.
SENP8 block-1 = SENP8 protease inhibitors, primary screen, biochemical, luminescence; Sentrin-specific protease 8 (Homo sapiens), Q96LD8; purified SENP8, Z-RLRGG-aminoluciferin cleavage; inhibition, % at 10 µM; hit rate 1.2% among 330,000; AID 2540, 2010; in the data active = inhibition above about 50%
Target sequence (Q96LD8 whole entry, looked up): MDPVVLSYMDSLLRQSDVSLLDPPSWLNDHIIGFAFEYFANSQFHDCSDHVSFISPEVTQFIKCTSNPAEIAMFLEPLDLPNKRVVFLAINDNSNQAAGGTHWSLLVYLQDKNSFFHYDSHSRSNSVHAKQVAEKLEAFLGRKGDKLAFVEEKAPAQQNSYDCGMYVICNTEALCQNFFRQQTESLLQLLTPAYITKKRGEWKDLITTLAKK
SENP1 inh = human SENP1 catalytic domain inhibitors, primary screen, biochemical, FRET, uHTS | hit rate 0.21% among 360,000 | AID 624204, 2012 | inhibition, % at 10 µM | recombinant SENP1 catalytic domain, CyPet-SUMO1-YPet FRET cleavage | Sentrin-specific protease 1 (Homo sapiens), Q9P0U3;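 active = inhibition at least 30% at 10 µM, raw YFP signal under a set limit, fluorescence ratio 0.5 to 1.5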;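 also: 0% = enzyme with DMSO and 100% = no enzyme wells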
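Material: hSENP1 catalytic domain, recombinant; medium: Tris pH 8 with BME, BSA, NP40 and catalase; compound: single concentration of 10 µM compound, 0.5% DMSO final; technique: FRET read of cyan and yellow fluorescence; timing: 50 min enzyme reaction, room temperature, light-protected; reagent: SFCypet-SUMO1-SFYpet substrate at 25 nM; control set: no-enzyme low, enzyme-DMSO high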
Platelet DG rel = inhibitors of platelet dense granule secretion, primary screen, cell-based, MLPCN, human platelets | hit rate 0.22% among 300,000 | human platelet-rich plasma, SFLLRN dense granule ATP release, luminescence | AID 1663, 2009 | inhibition, %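 (compounds screened at 7.5 µM in platelet-rich plasma)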;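 active = mean replicate score, as percent of positive control, at or above 50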
SENP8 block-2 = human SENP8 protease inhibitors, primary screen, biochemical, fluorescence, Nedd8 protein substrate, uHTS | hit rate 0.64% among 360,000 | Sentrin-specific protease 8 (Homo sapiens), Q96LD8 | recombinant SENP8 | AID 602440, 2012 | inhibition, % at 20 µM; in the data active = inhibition mostly above about 40%, no sharp cut-off; inactive = mostly below about 27%
SENP6 block = SENP6 protease inhibitors, primary screen, biochemical, luminescence, uHTS | inhibition, % at 10 µM | Recombinant SENP6 catalytic domain, aminoluciferin luminescence | hit rate 1.8% among 330,000;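 active = inhibition above about 50% at the single tested dose, limit read from the data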;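 also: plate controls were DMSO wells with enzyme for no effect and DMSO wells lacking enzyme for full effect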
SENP7 block = SENP7 protease inhibitors, primary screen, biochemical, luminescence, uHTS | hit rate 1.5% among 330,000 | Sentrin-specific protease 7 (Homo sapiens), Q9BQF6 | inhibition, % at 5 µM | AID 434973, 2010 | recombinant SENP7, Z-RLRGG-aminoluciferin luminescence, 40 min;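 active = inhibition above about 50% at the single test dose, limit read from the data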;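 also: plate controls were DMSO with enzyme for no effect and no enzyme buffer wells for full effect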
Target sequence (Q9BQF6 706-1050 limits assumed): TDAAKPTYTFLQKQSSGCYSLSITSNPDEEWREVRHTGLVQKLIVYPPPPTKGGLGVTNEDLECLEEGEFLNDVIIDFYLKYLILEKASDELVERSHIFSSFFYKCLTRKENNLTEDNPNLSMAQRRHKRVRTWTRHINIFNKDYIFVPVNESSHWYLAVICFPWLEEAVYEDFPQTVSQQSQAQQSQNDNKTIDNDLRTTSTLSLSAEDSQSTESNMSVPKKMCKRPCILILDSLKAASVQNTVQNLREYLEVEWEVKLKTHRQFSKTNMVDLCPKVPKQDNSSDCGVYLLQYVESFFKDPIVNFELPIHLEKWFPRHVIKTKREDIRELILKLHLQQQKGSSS
Numbers without * were called inactive; · = no result given.

SMILES	SENP8 block-1	SENP1 inh	Platelet DG rel	SENP8 block-2	SENP6 block	SENP7 block
COc1ccc(-n2nnc3c(SCC(=O)Nc4ccc5c(c4)OCCO5)ncnc32)cc1	16	·	·	·	54*	20
O=C1/C(=C\c2ccco2)SC(=S)N1c1ccc(O)cc1	29	1	-11	13	-5	7
COc1ccccc1C(CNC(=O)COc1ccccc1C)N1CCCC1 (centres undefined)	-10	2	-7	9	-16	-4
O=C(NNc1ccccc1[N+](=O)[O-])Nc1ccc(F)cc1F	0	-22	-4	25	-4	6
Nc1cc2sc(-c3ccc(C(=O)O)cc3)nc2cc1Cl	98*	-26	77*	-308	97*	100*
N#Cc1c(C(F)(F)F)cc(-c2ccc(F)cc2)[nH]c1=O	8	-84	-2	-392	24	-8
O=C(N/N=C1/C(=O)c2cccc3cccc1c23)c1ccc(Cl)cc1	-1	0	5	48*	-35	-7
Cc1ccc(-n2c(SCC(=O)NNC(=S)Nc3ccccc3)nc3ccccc3c2=O)cc1	-4	1	-8	8	-18	-5
COc1cccc2cc(-c3ccnc(N)n3)oc12	21	-1	2	-436	15	53*
O=C1C(Cl)=C(Nc2ccc(O)cc2)C(=O)c2ccccc21	11	1	1	41*	26	0
O=C(Nc1ccccc1)OCc1cc(-c2ccccc2Cl)on1	-8	-1	52*	10	-5	-1
Cc1nc(NC(=O)c2ccccc2)sc1-c1csc(Nc2ccc(Cl)cc2Cl)n1	33	·	16	·	51*	59*
Cc1nc(NC(=O)c2ccccc2)sc1-c1csc(Nc2ccc(F)cc2)n1	48	·	11	·	45	20
O=C(NNc1nc2c(F)cccc2s1)c1ccc(F)cc1	-8	2	-1	6	-14	-3
O=C(Nc1cccc(NC(=O)c2ccccc2Cl)c1)c1ccco1	-10	0	59*	13	-24	8
COc1ccc2nc(NNC(=O)c3cc(=O)c4ccccc4o3)sc2c1	22	30	3	-47	47	-2
COCCn1c(SCC(=O)Nc2cccc(OC)c2)nnc1-c1ccccc1	11	1	9	4	-47	-5
O=C1CC(NS(=O)(=O)c2cccs2)CN1c1ccccc1 (centres undefined)	-14	1	-1	3	-17	11
CC(C)Cn1c(O)c(/C=C2\C=NN=C2c2ccccc2)sc1=S	-9	-9	-7	40*	-20	-1
CNC(=S)N=Nc1c(O)[nH]c2ccc(C(C)C)cc12	·	2	-8	44*	·	·
CCOc1ccc2nc3cc(NCc4ccc(OC)cc4)ccc3c(N)c2c1	37	-25	3	-298	51*	41
CCC(C)C(=O)OCC1(c2ccc(C)cc2OC(=O)C(C)C)CO1 (centres undefined)	-6	3	1	35	-2	-5
Nc1nc(N)nc(-c2cc(C(F)(F)F)ccc2Cl)n1	-5	2	·	3	-7	6
CCn1c(-c2ccccc2Cl)nn(CC(=O)Nc2ccccc2C)c1=S	3	-2	-9	32	-12	10
CC(=N)C1=C(O)CC(C)(C)CC1=O	0	1	-2	29	0	0
SMILES	SENP8 block-1	SENP1 inh	Platelet DG rel	SENP8 block-2	SENP6 block	SENP7 block
CNc1ccc(C(=O)c2ccccc2C(=O)O)cc1[N+](=O)[O-]	1	-1	-2	6	-8	-13
CC(Sc1nccn1C)C(=O)NC1(C#N)CCCCC1 (centres undefined)	5	0	·	10	0	4
CC1=NN(c2ccccc2)C(=O)C1N=Nc1ccc(S(N)(=O)=O)cc1 (centres undefined)	-8	6	-12	52*	-57	-5
CC12CCC(/C(=C/NNc3ccc([N+](=O)[O-])cc3[N+](=O)[O-])C1=O)C2(C)C (centres undefined)	·	4	·	30*	·	·
CO/N=C/C(=N\Nc1ccc(C)cc1)C(=O)c1ccc(OC)cc1	-1	-3	11	51*	-3	-6
Oc1c(C=Nc2ccc(Cl)cn2)sc2ccccc12	28	-71	35	-110	66*	57*
CC(=O)N(C)C1=C(O)c2ccccc2C(=O)C1=O	-1	3	4	85*	15	14
CC(=O)c1ccc(-c2nc3c4ccccc4ccn3c2C(C)=O)o1	-3	2	51*	-365	-1	7
CC1(C)CC(=O)c2c(Cc3ccccc3)noc2C1	3	1	2	17	9	0
Cc1ccc(S(=O)(=O)NC2=C(N3CCN(Cc4ccccc4)CC3)C(=O)c3ccccc3C2=O)cc1	-6	-11	-4	39*	5	-2
COc1ccc2c(c1OC)C(=O)OC2Nc1nc(-c2cc3cc(Br)ccc3oc2=O)cs1 (centres undefined)	91*	-32	31	-382	95*	91*
Cc1ccc(NC2=C(Cl)C(=O)c3ccccc3C2=O)cc1	·	2	2	2	·	·
COc1ccc(N2C(=O)CC(Sc3nc(C)cc(C)n3)C2=O)cc1OC (centres undefined)	-1	1	-2	21	-5	-8
COc1ccc(N=Nc2nc3ccc(Br)cc3n2C)cc1	·	57	11	64*	·	·
Cc1[nH]n(-c2ccccc2)c(=O)c1N=Nc1ccccc1C(=O)O	1	0	0	27	2	3
CCc1ccc2nc(SCC(=O)N3CC(=O)Nc4ccccc43)c(C#N)cc2c1	-4	32*	·	5	-18	-3
O=C1C(NS(=O)(=O)c2cccs2)=C(N2CCN(c3ccccc3)CC2)C(=O)c2ccccc21	5	1	0	69*	9	11
CCOC(=O)C1=C(COC(=O)c2ccccc2OC(F)F)NC(=O)NC1C (centres undefined)	-9	3	5	-8	-12	-7
CCN(c1ccccc1)S(=O)(=O)c1ccc(Cl)c(NC(=O)COC(=O)c2cc(O)c3ccccc3c2O)c1	32	·	9	·	62*	12
O=S(=O)(c1ccc2c(c1)OCCO2)N1CCC(c2nc3ccccc3s2)CC1	3	-1	8	4	-11	-3
COc1ccc(C(CNC(=O)COc2ccc(F)cc2Br)N2CCCC2)cc1 (centres undefined)	5	-1	-2	-9	-14	-4
COc1cccc(-c2noc(-c3ccc(Br)o3)n2)c1	57*	2	·	13	2	73*
N#CC1(NC(=O)COC(=O)c2ccccc2[N+](=O)[O-])CCCCC1	0	2	-2	3	-4	-2
Cc1[nH]n(-c2ccccc2)c(=O)c1N=Nc1nccs1	15	2	5	56*	40	35

Screening results: PubChem, several laboratories
